Laboratory results published in ChEMBL document CHEMBL3612034, “Synthesis of bicoumarin thiophosphate derivatives as steroid sulfatase inhibitors” (Eur J Med Chem, 2015).
Activity calls are given as the source filed them. The calls are words filed in the database; no cut-off is given here.

What was measured:
Steryl-sulfatase [1] = molecular target: T1, Steryl-sulfatase (Homo sapiens, UniProt P08842); assay: Inhibition of recombinant human STS transfected in CHO cells using MUS as substrate after 30 mins by fluorescence assay; format: cell-based
T1 sequence (P08842 whole entry): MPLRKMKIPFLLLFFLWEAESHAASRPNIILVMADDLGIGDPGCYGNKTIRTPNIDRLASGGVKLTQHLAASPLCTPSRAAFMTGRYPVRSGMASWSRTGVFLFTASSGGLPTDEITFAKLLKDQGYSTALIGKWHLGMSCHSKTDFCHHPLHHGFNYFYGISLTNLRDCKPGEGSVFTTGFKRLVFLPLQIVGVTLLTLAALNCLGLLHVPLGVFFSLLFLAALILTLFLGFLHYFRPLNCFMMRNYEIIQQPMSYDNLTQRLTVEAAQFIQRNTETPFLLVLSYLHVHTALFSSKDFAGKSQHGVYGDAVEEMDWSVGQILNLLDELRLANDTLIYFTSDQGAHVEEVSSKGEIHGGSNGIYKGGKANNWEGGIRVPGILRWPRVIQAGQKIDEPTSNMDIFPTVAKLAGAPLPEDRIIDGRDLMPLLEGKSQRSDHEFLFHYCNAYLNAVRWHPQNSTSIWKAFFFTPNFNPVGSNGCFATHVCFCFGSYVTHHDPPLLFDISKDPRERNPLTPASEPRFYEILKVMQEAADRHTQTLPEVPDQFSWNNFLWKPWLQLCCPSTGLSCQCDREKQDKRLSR

Steryl-sulfatase [2] = molecular target: T1, Steryl-sulfatase; assay: Inhibition of human placenta STS using NPS as substrate after 15 mins by microplate reader analysis
Method in brief: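 Enzyme: STS extracted from human placenta and purified by multi-step chromatography. Each reaction held 20 mM Tris-HCl pH 7.4, 3 mM p-nitrophenyl sulfate (NPS), 5 U enzyme and graded inhibitor concentrations, and ran 15 min at 37 °C. Stopped with 1 M NaOH; released p-nitrophenol read at 405 nm. IC50 fitted from triplicate measurements.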

[3] = molecular target: T2, Steryl-sulfatase (Homo sapiens) (UniProt P08842); assay: Irreversible inhibition of human placenta STS at 100 uM preincubated for 30 mins in standard condition followed by exchange of reaction environment
T2 sequence (whole entry): T1 sequence (P08842 whole entry)
Method in brief: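 Purified human placental STS was run under standard assay conditions (Tris-HCl pH 7.4, NPS substrate, 37 °C) with inhibitor present. Restored enzyme activity was then measured the same way, by p-nitrophenol absorbance at 405 nm after an NaOH stop. Basal and restored activities were compared to tell reversible from irreversible inhibition.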

[4] = molecular target: T2, Steryl-sulfatase (Homo sapiens); assay: Reversible inhibition of human placenta STS at 100 uM preincubated for 30 mins in standard condition followed by exchange of reaction environment
Method in brief: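 Reversibility test: the standard placental STS/NPS assay (Tris-HCl pH 7.4, 37 °C) was run with compound at a single fixed concentration. Enzyme activity was then measured again after restoration by the same p-nitrophenol absorbance read-out at 405 nm. Basal and restored activities were compared.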

Steryl-sulfatase [5] = molecular target: T1, Steryl-sulfatase; assay: Inhibition of human placenta STS
Method in brief: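 Human placental STS purified to homogeneity by multi-step chromatography. Each reaction used 5 U enzyme, 20 mM Tris-HCl pH 7.4, 3 mM p-nitrophenyl sulfate (NPS) and a range of inhibitor concentrations, for 15 min at 37 °C. NaOH stopped the reaction, and released p-nitrophenol was read at 405 nm. IC50 came from the dose-response curve, run in triplicate.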

| Compound | IC50 (Steryl-sulfatase [2]) [µM] | also measured |
| --- | --- | --- |
| CC(C)N(C(=O)C1=CC[C@H]2[C@@H]3CCc4cc(OS(N)(=O)=O)ccc4[C@H]3CC[C@]12C)C(C)C |  | IC50 (Steryl-sulfatase [1]): 4 nM |
| NP(=S)(Oc1ccc2c3c(c(=O)oc2c1)CCCCC3)Oc1ccc2c3c(c(=O)oc2c1)CCCCC3 | 88.8 |  |
| O=c1oc2cc(OP(O)(=S)Oc3ccc4c5c(c(=O)oc4c3)CCCCC5)ccc2c2c1CCCCC2 | 5.51 |  |
| O=c1oc2cc(OP(=S)(Cl)Oc3ccc4c5c(c(=O)oc4c3)CCCC5)ccc2c2c1CCCC2 | 7.76 | inhibition [3]: Active |
| O=c1oc2cc(OP(=S)(Cl)Oc3ccc4c5c(c(=O)oc4c3)CCCCC5)ccc2c2c1CCCCC2 | 7.04 |  |
| COP(=S)(Oc1ccc2c3c(c(=O)oc2c1)CCCC3)Oc1ccc2c3c(c(=O)oc2c1)CCCC3 | 14.8 |  |
| COP(=S)(Oc1ccc2c3c(c(=O)oc2c1)CCC3)Oc1ccc2c3c(c(=O)oc2c1)CCC3 | 75 |  |
| O=c1oc2cc(OP(=S)(Cl)Oc3ccc4c5c(c(=O)oc4c3)CCC5)ccc2c2c1CCC2 | 33.8 |  |
| NP(=S)(Oc1ccc2c3c(c(=O)oc2c1)CCCC3)Oc1ccc2c3c(c(=O)oc2c1)CCCC3 | 110 |  |
| NP(=S)(Oc1ccc2c3c(c(=O)oc2c1)CCC3)Oc1ccc2c3c(c(=O)oc2c1)CCC3 | 74.3 |  |
| O=c1oc2cc(OP(O)(=S)Oc3ccc4c5c(c(=O)oc4c3)CCC5)ccc2c2c1CCC2 | 26.9 |  |
| COP(=S)(Oc1ccc2c3c(c(=O)oc2c1)CCCCC3)Oc1ccc2c3c(c(=O)oc2c1)CCCCC3 | 6.77 | inhibition [3]: Active |
| O=c1oc2cc(OP(O)(=S)Oc3ccc4c5c(c(=O)oc4c3)CCCC5)ccc2c2c1CCCC2 | 0.86 | inhibition [4]: Active |
| NS(=O)(=O)Oc1ccc2c(c1)OC(O)C1=C2CCCCC1 (configuration not stated) |  | IC50 (Steryl-sulfatase [5]): 8 nM |
